According to paper PMC9290582 (British Journal of Clinical Pharmacology, 2021):

Experiments:
[1] = cited from earlier work
[2] = high-calorie meal vs. fasting conditions; cited from earlier work
[3] = Model-predicted steady-state exposure and covariate effects; type: in vivo, human; conditions: for Reduction of AUC24h,ss by coadministration of PPIs: population PK study; for Exposure lower with concomitant PPI use: relative to a reference patient
Procedure, shortened: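 Exposure simulated stochastically from the final population PK model at 100 mg BID. AUC24h,ss and Cmax,ss were reported as model-predicted medians (90% prediction interval) relative to a reference patient: B-cell malignancy, ECOG PS 0 or 1, no concomitant PPI. A covariate effect was deemed not relevant if its change and 95% CI fell within 0.8–1.25.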

[4] = healthy subjects; ref data on file; cited from earlier work
[5] = Population pharmacokinetic analysis; type: in vivo, human; conditions: for CL/F, apparent clearance / Vp/F, apparent peripheral volume of distribution: parent; for Covariate effect ECOG 2—CL/F / Covariate effect Healthy subject—CL/F / Covariate effect Healthy subject—Vp/F / Covariate effect PPI—F1 (relative bioavailability): relative change (1 + estimate)
Procedure, shortened: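 Model: 2-compartment, 5-transit absorption chain, first-order absorption and elimination. Metabolite formation was CL/F × fraction metabolized, fixed at 0.4. BSV and BOV were exponential; residual error was additive on log scale. Precision was checked by bootstrap.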

[6] = system: Bruton tyrosine kinase (BTK); conditions: cited from earlier work
[7] = cited from earlier work; remark: listed apart in the source
[8] = relative to a reference cancer population
[9] = bootstrap 50th [2.5th, 97.5th percentile]
[10] = final model fixed effect, estimate (%RSE)
[11] = final model, bootstrap 50th [2.5th, 97.5th percentile]

## CC#CC(=O)N1CCC[C@H]1c1nc(-c2ccc(C(=O)Nc3ccccn3)cc2)c2c(N)nccn12 [acalabrutinib]
[1]
  Solubility dependence on pH: decreases with increasing gut pH
[2]
  Effect of a high-calorie meal on Cmax: delayed and decreased
  Effect of a high-calorie meal on mean AUC: similar
[3]
  Reduction of AUC24h,ss by coadministration of PPIs: 36%
  Exposure lower with concomitant PPI use: 36%
[3]; [8]
  AUC24h,ss higher in subjects with ECOG PS ≥ 2: 21%
  AUC24h,ss lower in healthy subjects: 32%
  Cmax,ss higher in subjects with ECOG PS ≥ 2: 14%
  Cmax,ss lower in healthy subjects: 24%
[4]
  Decrease of AUC on coadministration with omeprazole (PPI): 43%
[5]; [9]
  BOV F1 (between-occasion variability, relative bioavailability): 55.3 [50.4, 61.1] CV%
  BOV MTT (between-occasion variability): 119 [104, 137] CV%
  BSV CL/F (between-subject variability): 24.1 [20.4, 28] CV%
  BSV Vc/F: 284 [225, 367] CV%
  BSV Vp/F: 33.9 [25, 42.4] CV%
  Covariate effect ECOG 2—CL/F: −0.158 [−0.274, −0.032]
  Covariate effect Healthy subject—CL/F: 0.467 [0.367, 0.569]
  Covariate effect Healthy subject—Vp/F: −0.554 [−0.6, −0.496]
  Covariate effect PPI—F1 (relative bioavailability): −0.368 [−0.49, −0.228]
[5]; estimate (%RSE)
  BOV F1 (between-occasion variability, relative bioavailability): 56.1 (1.80) CV%
  BOV MTT (between-occasion variability): 118 (2.39) CV%
  BSV CL/F (between-subject variability): 23.8 (5.86) CV%
  BSV Vc/F: 270 (6.51) CV%
  BSV Vp/F: 33.7 (6.96) CV%
  Covariate effect ECOG 2—CL/F: −0.171 (36.2)
  Covariate effect Healthy subject—CL/F: 0.467 (19.3)
  Covariate effect Healthy subject—Vp/F: −0.556 (5.59)
  Covariate effect PPI—F1 (relative bioavailability): −0.358 (7.01)
[5]; [10]
  Ka, first-order absorption rate constant: 1.48 (2.63) h^−1
  MTT, mean transit time: 0.459 (4.16) h
  CL/F, apparent clearance: 134 (1.97) L/h
  Vp/F, apparent peripheral volume of distribution: 110 (3.45) L
[5]; [11]
  Ka, first-order absorption rate constant: 1.48 [1.41, 1.55] h^−1
  MTT, mean transit time: 0.460 [0.426, 0.492] h
  CL/F, apparent clearance: 132 [126, 139] L/h
  Vp/F, apparent peripheral volume of distribution: 108 [97.6, 120] L
[5]; remaining variability in absorption not related to PPIs
  BOV on MTT: 118%

## CC#CC(=O)NCCCC(=O)c1nc(-c2ccc(C(=O)Nc3ccccn3)cc2)c2c(N)nccn12 [ACP‐5862]
[6]
  Potency for BTK inhibition relative to acalabrutinib: approximately half as potent as acalabrutinib
[7]
  Mean exposure relative to that of acalabrutinib: approximately 2 fold
[3]
  Reduction of AUC24h,ss by coadministration of PPIs: 36%
  Exposure lower with concomitant PPI use: 36%
[5]; [9]
  BSV CLM/F: 13.1 [9.22, 20.2] CV%
  BSV QM/F: 40 [23.8, 59.2] CV%
  BSV VcM/F: 53.3 [36.9, 71.1] CV%
  BSV VpM/F: 21.2 [15.3, 41.2] CV%
[5]; estimate (%RSE)
  BSV CLM/F: 11.8 (21.1) CV%
  BSV QM/F: 40.7 (14.4) CV%
  BSV VcM/F: 47.2 (12.1) CV%
  BSV VpM/F: 19.2 (30.5) CV%
[5]; [10]
  CLM/F, apparent clearance metabolite: 21.8 (1.98) L/h
  VcM/F, apparent central volume of distribution metabolite: 22.7 (6.66) L
  VpM/F, apparent peripheral volume of distribution metabolite: 89.2 (4.58) L
[5]; [11]
  CLM/F, apparent clearance metabolite: 21.6 [20.2, 22.6] L/h
  VcM/F, apparent central volume of distribution metabolite: 22.7 [19.5, 25.8] L
  VpM/F, apparent peripheral volume of distribution metabolite: 88.1 [77.6, 97] L
